From ChEMBL document CHEMBL2413057, “Synthesis and in vitro evaluation of new ethyl and methyl quinoxaline-7-carboxylate 1,4-di-N-oxide against Entamoeba histolytica” (Bioorg Med Chem, 2013)

What was measured:
[1] = test system: Entamoeba histolytica; assay: Antiamoebic activity against trophozoite stage of Entamoeba histolytica HM-1:IMSS assessed as growth inhibition after 48 hrs by microdilution method; format: functional, organism-based
How it was run: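 Axenic log-phase HM1:IMSS trophozoites grown in BI-S-33 medium with 20% calf serum, viability counted by trypan blue, seeded at 10⁵/mL (100 µL per well). Compounds dissolved in 0.1% DMSO, two-fold serial dilutions in medium. Incubated 37 °C, 48 h, then WST-1 added for 4 h at 37 °C, OD 490 nm. IC50 by linear regression of % inhibition versus concentration, duplicate, mean ± SD.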

[2] = Selectivity index, ratio of IC50 for african green monkey Vero cells to IC50 for trophozoite stage of Entamoeba histolytica HM-1:IMSS
How it was run: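 Computed as VERO toxicity IC50 divided by the E. histolytica IC50, where each IC50 is the concentration that kills 50% of the respective cells.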

[3] = test system: Vero; assay: Cytotoxicity against african green monkey Vero cells assessed as cell viability after 48 hrs by WST-1 assay; format: cell-based; conditions: Chlorocebus sabaeus
How it was run: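 VERO cells in MEM with 0.1 mM nonessential amino acids, 1 mM pyruvate and 10% FBS, 37 °C, 5% CO₂. Plated at 10⁴ cells/well, 24 h before dosing. Compounds diluted in complete medium to 0.1–100 µM, 48 h exposure against an untreated control. WST-1 added for 4 h at 37 °C. Quadruplicate, repeated twice, mean ± SD, ANOVA.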

[4] = Entamoeba histolytica, HM-1:IMSS, 48 h, read-out: IC50

For `CCOC(=O)c1ccc2no[n+]([O-])c2c1`, the IC50 [1, 4] was 221 µM.

In the case of `COC(=O)c1ccc2c(c1)[n+]([O-])c(C(=O)c1cccs1)c(C(F)(F)F)[n+]2[O-]`, the IC50 [1, 4] is reported as 0.35 µM, the “Ratio IC50” value [2] is reported as 16.74 and the IC50 [3] is reported as 5.86 µM.

In the case of `COC(=O)c1ccc2c(c1)[n+]([O-])c(C(=O)c1ccc3ccccc3c1)c(C(F)(F)F)[n+]2[O-]`, the IC50 [1, 4] is reported as 5.29 µM.

`CCOC(=O)Cc1c(C(=O)OCC)[n+]([O-])c2cc(C(=O)OC)ccc2[n+]1[O-]` showed an IC50 [1, 4] of 1.91 µM.

With `CCOC(=O)c1ccc2c(c1)[n+]([O-])c(C(=O)OC)c(C)[n+]2[O-]` the IC50 [1, 4] was 1.88 µM, the “Ratio IC50” value [2] was over 53.19 and the IC50 [3] was over 100 µM.

`CCOC(=O)c1ccc2c(c1)[n+]([O-])c(C(=O)OCC)c(C)[n+]2[O-]` gave an IC50 [1, 4] of 4.18 µM.

With `CCOC(=O)c1ccc2c(c1)[n+]([O-])c(C(N)=O)c(C)[n+]2[O-]` the IC50 [1, 4] was 1.47 µM, the “Ratio IC50” value [2] was over 68.02 and the IC50 [3] was over 100 µM.

For `CCOC(=O)c1ccc2c(c1)[n+]([O-])c(C(=O)c1ccccc1)c(C)[n+]2[O-]`, the IC50 [1, 4] was 1.93 µM, the “Ratio IC50” value [2] was over 51.81 and the IC50 [3] was over 100 µM.

In the case of `CCOC(=O)c1ccc2c(c1)[n+]([O-])c(C(=O)Nc1ccccc1)c(C)[n+]2[O-]`, the IC50 [1] is reported as “ND(Insoluble)”.

For `CCOC(=O)c1ccc2c(c1)[n+]([O-])c(C(=O)OCc1ccccc1)c(C)[n+]2[O-]`, the IC50 [1] was “ND(Insoluble)”.

In the case of `CCOC(=O)c1ccc2c(c1)[n+]([O-])c(C(C)=O)c(C(F)(F)F)[n+]2[O-]`, the IC50 [1, 4] is reported as 1.98 µM, the “Ratio IC50” value [2] is reported as 6.6 and the IC50 [3] is reported as 13.1 µM.

`CCOC(=O)c1ccc2c(c1)[n+]([O-])c(C(=O)CC)c(C(F)(F)F)[n+]2[O-]` showed an IC50 [1, 4] of 18.1 µM.

For `CCOC(=O)c1ccc2c(c1)[n+]([O-])c(C(=O)c1cccs1)c(C(F)(F)F)[n+]2[O-]`, the IC50 [1, 4] was 2.5 µM, the “Ratio IC50” value [2] was 2.69 and the IC50 [3] was 6.74 µM.

In the case of `CCOC(=O)c1ccc2c(c1)[n+]([O-])c(C(=O)c1ccc3ccccc3c1)c(C(F)(F)F)[n+]2[O-]`, the IC50 [1] is reported as “ND(Insoluble)”.

In the case of `CCOC(=O)c1ccc2c(c1)[n+]([O-])c(C(=O)c1ccco1)c(C(F)F)[n+]2[O-]`, the IC50 [1, 4] is reported as 3.81 µM.

With `CCOC(=O)c1ccc2c(c1)[n+]([O-])c(C(=O)OCC)c(-c1ccccc1)[n+]2[O-]` the IC50 [1, 4] was 7.13 µM.

For `O=C(O)c1ccc2no[n+]([O-])c2c1`, the IC50 [1] was “ND(Insoluble)”.

`COC(=O)c1ccc2no[n+]([O-])c2c1` showed an IC50 [1, 4] of 74.5 µM.

In the case of `COC(=O)c1ccc2c(c1)[n+]([O-])c(C(C)=O)c(C)[n+]2[O-]`, the IC50 [1, 4] is reported as 1.41 µM, the “Ratio IC50” value [2] is reported as over 70.92 and the IC50 [3] is reported as over 100 µM.

In the case of `COC(=O)c1ccc2c(c1)[n+]([O-])c(C(=O)OC)c(C)[n+]2[O-]`, the IC50 [1, 4] is reported as 4.17 µM.

In the case of `CCOC(=O)c1c(C)[n+]([O-])c2ccc(C(=O)OC)cc2[n+]1[O-]`, the IC50 [1, 4] is reported as 1.99 µM, the “Ratio IC50” value [2] is reported as over 50.25 and the IC50 [3] is reported as over 100 µM.

With `COC(=O)c1ccc2c(c1)[n+]([O-])c(C(=O)OC(C)(C)C)c(C)[n+]2[O-]` the IC50 [1] was “ND(Insoluble)”.

In the case of `COC(=O)c1ccc2c(c1)[n+]([O-])c(C(=O)c1ccccc1)c(C)[n+]2[O-]`, the IC50 [1, 4] is reported as 3.43 µM.

In the case of `COC(=O)c1ccc2c(c1)[n+]([O-])c(C(=O)Nc1ccccc1)c(C)[n+]2[O-]`, the IC50 [1, 4] is reported as 4.14 µM.

With `CCOC(=O)c1c(-c2ccccc2)[n+]([O-])c2ccc(C(=O)OC)cc2[n+]1[O-]` the IC50 [1, 4] was 12.2 µM.

With `COC(=O)c1ccc2c(c1)[n+]([O-])c(C(C)=O)c(C(F)(F)F)[n+]2[O-]` the IC50 [1, 4] was 1.53 µM, the “Ratio IC50” value [2] was 2.14 and the IC50 [3] was 3.28 µM.

With `COC(=O)c1ccc2c(c1)[n+]([O-])c(C(=O)C(C)C)c(C(F)(F)F)[n+]2[O-]` the IC50 [1, 4] was 1.88 µM, the “Ratio IC50” value [2] was 3.7 and the IC50 [3] was 6.97 µM.

`COC(=O)c1ccc2c(c1)[n+]([O-])c(C(=O)c1ccccc1)c(C(F)(F)F)[n+]2[O-]` showed an IC50 [1, 4] of 6.07 µM.

Work on `[O-][n+]1onc2ccccc21` [BENZO[C][1,2,5]OXADIAZOLE 1-OXIDE] yielded an IC50 [1, 4] of 12 µM.

With `Cc1ncc([N+](=O)[O-])n1CCO` [METRONIDAZOLE] the IC50 [1, 4] was 4.5 µM, the “Ratio IC50” value [2] was over 22.22 and the IC50 [3] was over 100 µM.

In the case of `CC(=O)Oc1ccccc1C(=O)Nc1ncc([N+](=O)[O-])s1` [NITAZOXANIDE], the IC50 [1, 4] is reported as 3.9 µM, the “Ratio IC50” value [2] is reported as 2.75 and the IC50 [3] is reported as 10.7 µM.
